# Screens (PubChem BioAssay)
# MMP13 inh: MMP13 (human) collagenase inhibition; MMP-13 fTHP FRET cleavage, Mca fluorescence; inhibition, % at 4 µM; 65,000 compounds, 0.07% hits; AID 570;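 active = inhibition above the mean of compound-free control plate wells plus 3 SD, cut at about 14% in these data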
# HePTP inhibitor: inhibitors of human HePTP phosphatase; P35236; recombinant HePTP phosphatase activity, OD absorbance; inhibition, % at 20 µM; 110,000 compounds, 0.64% hits; in the data active = inhibition above about 50%
# SF1 activator: activates the human nuclear receptor SF-1 | CHO-K1 Gal4-SF-1 LBD luciferase reporter; % increase over DMSO SF-1-specific signal | Q13285 | 65,000 compounds, 1.9% hits | activation, % at 10 µM;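 active = activation above the mean activation of all tested compounds plus 3 SD, cut at about 50% in these data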
#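 Test system: CHO-K1 cells co-transfected with Gal4 DBD–human SF-1 LBD, 5xGal4 luciferase reporter. Quantity: 4,000 cells per well. Compound: 10 µM only. Incubation: compound added 1 h post-seeding, 20 h exposure at 37 °C, 5% CO2. Detection: SteadyLite luciferase luminescence. Replication: one test per compound.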
# RORA act: RORA (human) activation; CHO-K1 Gal4-RORA LBD luciferase reporter, luminescence; percent increase over mock-subtracted basal signal; activation, % at 10 µM; 65,000 compounds, 1.5% hits;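 active = activation above the mean of all tested compounds plus 3 SD, cut at about 49% in these data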
# Target sequence (P35398 whole entry, looked up, the tested form may be a part): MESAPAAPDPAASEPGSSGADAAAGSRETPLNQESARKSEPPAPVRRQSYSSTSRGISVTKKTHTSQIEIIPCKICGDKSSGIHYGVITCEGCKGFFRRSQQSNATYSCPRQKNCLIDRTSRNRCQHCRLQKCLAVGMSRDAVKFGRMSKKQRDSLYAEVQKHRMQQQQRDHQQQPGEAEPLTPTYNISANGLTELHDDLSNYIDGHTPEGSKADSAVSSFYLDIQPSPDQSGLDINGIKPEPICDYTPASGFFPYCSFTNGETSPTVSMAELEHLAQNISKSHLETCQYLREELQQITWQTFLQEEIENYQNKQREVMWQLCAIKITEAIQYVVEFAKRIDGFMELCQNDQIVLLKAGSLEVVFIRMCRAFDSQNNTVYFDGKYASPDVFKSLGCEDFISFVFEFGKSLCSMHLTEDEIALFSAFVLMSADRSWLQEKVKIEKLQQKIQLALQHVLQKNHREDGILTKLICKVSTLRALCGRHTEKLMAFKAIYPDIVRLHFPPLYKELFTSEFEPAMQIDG
# AP ELISA ortho: orthogonal test for alternative complement pathway inhibitors; Human serum alternative complement pathway, LPS-coated ELISA, C3 deposition; tested in compound mixtures; inhibition, % at 5 µM; 62,000 compounds, 0.08% hits; AID 1235;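 active = inhibition above 30% in each of the two pooled mixtures holding the compound, so the lower value exceeds 30%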
#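 Test system: human serum complement alternative pathway, C3 deposition onto LPS / Medium: Mg2+-EGTA GVB++ buffer containing human serum at 1:15 dilution / Probe or stimulus: Plate-bound LPS / Times: 1 h at 37 °C / Signal: ELISA with HRP anti-human C3 antibody, TMB substrate, absorbance 450 nm / Measure: percent inhibition / Repeats: two pool placements per compound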
# Ec RNAP inh: Escherichia coli RNA polymerase inhibition | E. coli RNA polymerase, fluorescence transcription assay | inhibition, %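 (tested at 10 µM)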 | 62,000 compounds, 0.2% hits | AID 559; in the data active = inhibition above about 20%
# Numbers stand for hits; – = inactive; · = not tested or not shown. Hits are enriched below; roughly 2.4% of the tested compounds scored in any of these assays.
SMILES,MMP13 inh,HePTP inhibitor,SF1 activator,RORA act,AP ELISA ortho,Ec RNAP inh
O=C(Nc1ccc(N2CCOCC2)c(Cl)c1)c1ccc(Br)o1,–,–,67,55,–,–
COc1ccc(C2=C/C(=C3\OC(=O)c4ccccc43)C(=O)O2)cc1OC,·,–,·,·,·,·
COc1ccccc1N(CC(=O)NC(C)(C)C)S(=O)(=O)c1ccccc1,·,106,·,·,·,·
CCSc1nnc(NC(=O)c2ccco2)s1,–,–,–,53,·,·
O=C1N=c2ccccc2=C1c1sc(=S)n(-c2ccc(C(=O)O)cc2)c1O,·,100,·,·,·,·
CCNC(=O)NC(=O)COc1ccccc1C#N,–,–,54,–,–,–
Cc1ccnc2ccc(-c3nc4ccccc4o3)cc12,–,–,56,–,–,–
Clc1ccccc1-c1nc(-c2cccnc2)no1,–,–,–,–,–,–
CC(C)Oc1ccc(C(=O)Nc2ccc(N(C)C)cc2)cc1,–,–,–,–,–,–
Cc1ccc2oc(-c3ccc(NC(=O)c4ccc(-c5ccc(Cl)cc5)o4)cc3O)nc2c1,·,94,·,·,·,·
Cn1c(-c2ccc3c(c2)OCO3)cnc1NCc1ccccc1,–,–,68,–,–,–
N#C/C(=C\c1ccccc1Cl)C(N)=O,·,–,·,·,·,·
O=c1c2c3c(sc2nc2sc(C4CC4)nn12)CCCC3,–,–,–,54,–,–
Cc1cc2nc3s/c(=C/c4ccc([N+](=O)[O-])cc4)c(=O)n3c2cc1C,·,–,·,·,·,·
O=C(Nc1nccs1)c1cccc(NC(=O)c2cccs2)c1,·,–,·,·,·,·
CCOC(=O)c1ccc(N2NC(=O)/C(=C/c3cc(OC)c(OC)cc3Br)C2=O)cc1,·,–,·,·,·,·
NC(=O)c1cc(NC(=O)c2cccs2)c(Cl)cc1Cl,·,–,·,·,·,·
CC(C)c1cc(Nc2nccs2)cc(C(C)C)c1O,·,84,·,·,·,·
Cc1ccc(NC(=O)C2CCCN(c3ncccn3)C2)cc1F (configuration not stated),–,–,67,–,–,–
Cc1nn(Cc2ccccc2)c(=O)n(Cc2ccccc2)c1=O,·,–,·,·,·,·
CCOC(=O)CNC(=O)c1sc(NC(=O)c2ccccc2F)nc1C,–,–,53,–,–,–
O=[N+]([O-])c1ccc(-c2nnc(-c3ccco3)o2)c(Cl)c1,·,–,·,·,·,·
CCCCN1CC(O)=C(c2nc3ccccc3s2)C1=N,–,–,74,–,–,–
Cc1ccc(-c2nc3ccccc3[nH]2)s1,–,–,–,50,–,–
CC(=O)N(C)c1ccc(NC(=O)c2ccco2)cc1,–,–,50,–,–,–
SMILES,MMP13 inh,HePTP inhibitor,SF1 activator,RORA act,AP ELISA ortho,Ec RNAP inh
Cn1nnc2cc(C(=O)N3CCCCCC3)ccc21,–,–,–,–,–,–
COc1ccc(C(=O)Nc2cc(C(F)(F)F)cc(C(F)(F)F)c2)cc1,·,104,·,·,·,·
Cc1ccc(C)n1-c1ccc(O)c(C(=O)O)c1,·,104,·,·,·,·
NC(=O)c1ccsc1NC(=O)c1cccs1,–,–,55,68,–,–
CCOC(=O)c1sc(NC(=O)C2CC2)cc1C,–,–,–,–,–,–
O=C(O)CCN1C(=O)/C(=C2\C(=O)N(Cc3ccccc3Cl)c3ccccc32)SC1=S,·,102,·,·,·,·
O=C1/C(=C/c2ccco2)SC(=S)N1c1ccc(F)cc1,·,–,·,·,·,·
O=C(Nc1ccc2c(c1)oc1ccccc12)c1ccc(Br)o1,–,–,–,68,–,–
COC(=O)CSC1=C(C#N)C(c2sccc2C)CC(=O)N1 (configuration not stated),–,·,–,–,·,·
COC(=O)CSC1=C(C#N)C(c2ccc(F)cc2)CC(=O)N1 (configuration not stated),–,–,–,–,–,21
c1ccc(N2CCN(c3ccccc3)C2c2cccs2)cc1,–,–,–,58,–,–
COc1cc(NC(=O)c2ccc3c(c2)C(=O)N(C2CCCCC2)C3=O)c(C(=O)O)cc1OC,·,103,·,·,·,·
CN1C(=O)/C(=C/c2ccc(-c3ccc(C(=O)O)cc3)o2)SC1=S,·,–,·,·,·,·
COc1ccc(S(=O)(=O)Nc2ccc(NS(=O)(=O)c3ccc(OC)cc3)c3ccccc23)cc1,·,–,·,·,·,·
C=CCc1cccc2cc(C(=O)Nc3ccc(Cl)c(Cl)c3)c(=O)oc12,·,–,·,·,·,·
